This is an account of results in ChEMBL document CHEMBL1932933, “A small chemical library of 2-aminoimidazole derivatives as BACE-1 inhibitors: Structure-based design, synthesis, and biological evaluation” (Eur J Med Chem, 2012).

A word on the IC50: it is the midpoint of a concentration-inhibition curve. A word on the inhibition: it is the share of the control response that was lost under treatment.

Data set [1] can be described thus: Permeability of the compound by PAMPA. The data set is classed as ADME. Conditions: read-out: permeability; call rule not given here.
The nature of data set [2]: Inhibition of BACE1 in chicken primary telencephalon neurons assessed as reduction of amyloid beta38 secretion after 24 hrs by ELISA. On the set-up: species or system Gallus gallus. The essentials:
(§1)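 Aβ secretion from neurons after 24 h of inhibitor treatment. Data were corrected for mean neuron viability from an MTT reduction assay run after 24 h of treatment. Values are the mean of three independent experiments.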
For orientation: An ELISA detects its analyte on a solid surface through an enzyme-linked reagent.

Data set [3] in a line: Inhibition of BACE1 in chicken primary telencephalon neurons assessed as reduction of amyloid beta42 secretion after 24 hrs by ELISA. On the set-up: species or system Gallus gallus. The essentials: as §1
Data set [4] can be described thus: Inhibition of BACE1 in chicken primary telencephalon neurons assessed as reduction of amyloid beta40 secretion after 24 hrs by ELISA. Further details: species or system Gallus gallus. The essentials: as §1
Data set [5] addresses T1, Beta-secretase 1 (Homo sapiens, UniProt P56817). Description: Inhibition of BACE1 using methoxycoumarin-Ser-Glu-Val-Asn-Leu-Asp-Ala-Glu-Phe-Lys-dinitrophenyl as substrate preincubated 1 hr before substrate addition measured after 15 mins by FRET assay.
Data set [6] has as its target T1, Beta-secretase 1. Description: Inhibition of BACE1 using methoxycoumarin-Ser-Glu-Val-Asn-Leu-Asp-Ala-Glu-Phe-Lys-dinitrophenyl as substrate at 100 uM preincubated 1 hr before substrate addition measured after 15 mins by FRET assay.
The nature of data set [7]: Solubility of the compound. The data set is classed as physicochemical.
A short description of data set [8]: Cytotoxicity against chicken primary telencephalon neurons at 50 uM after 24 hrs by MTT assay. Further details: species or system Gallus gallus.
The nature of data set [9]: Cytotoxicity against chicken primary telencephalon neurons at 25 uM after 24 hrs by MTT assay. On the set-up: species or system Gallus gallus. Background: Formazan colour is commonly taken as a measure of viable cells.
[10] abbreviates: Gallus gallus, 24 h, read-out: IC50.

T1 sequence (P56817 whole entry): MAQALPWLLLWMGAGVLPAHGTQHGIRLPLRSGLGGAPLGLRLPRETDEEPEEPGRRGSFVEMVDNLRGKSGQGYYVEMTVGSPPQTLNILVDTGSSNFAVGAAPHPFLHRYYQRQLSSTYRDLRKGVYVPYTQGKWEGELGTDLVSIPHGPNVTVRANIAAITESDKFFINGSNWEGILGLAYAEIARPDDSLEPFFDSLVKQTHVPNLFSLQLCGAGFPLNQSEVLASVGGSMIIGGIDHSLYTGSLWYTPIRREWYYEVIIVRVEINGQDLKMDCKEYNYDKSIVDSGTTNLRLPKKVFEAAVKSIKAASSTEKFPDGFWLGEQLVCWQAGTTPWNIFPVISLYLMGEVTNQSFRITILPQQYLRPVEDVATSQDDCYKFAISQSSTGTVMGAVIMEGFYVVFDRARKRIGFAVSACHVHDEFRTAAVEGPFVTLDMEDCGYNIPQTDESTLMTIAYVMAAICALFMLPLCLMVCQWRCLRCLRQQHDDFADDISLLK

Consider `CN1C(C(=O)Nc2ccccn2)=C(O)c2ccccc2S1(=O)=O` [PIROXICAM], for which the Papp in [1] is 0.4 ×10⁻⁶ cm/s.
Consider `Nc1nc(Cc2ccc(-c3cccc4oc5ccccc5c34)cc2)cn1Cc1ccccc1Cl`, for which the concentration for half-maximal inhibition (IC50) result in data set [2] was “Not Active”; in data set [3], “Not Active”; in [4], “Not Active”; in [5], 5.95 µM. Moreover, the Papp in data set [1] was 4 ×10⁻⁶ cm/s.
`Nc1nc(Cc2ccccc2)cn1Cc1ccccc1`: the inhibition in data set [6] was 19.6%.
`Nc1nc(Cc2ccc(-c3ccc(C(F)(F)F)cc3)cc2)cn1Cc1cc(F)cc(F)c1`: the IC50 entry was “Not Active” in [2], “Not Active” in data set [3], “Not Active” in data set [4] and 5.59 µM in [5]. Moreover, in data set [7], the solubility result is listed as “Insoluble”.
Turning to `Cn1c(=O)c2c(ncn2C)n(C)c1=O` [CAFFEINE], in data set [1], the Papp worked out at 0.9 ×10⁻⁶ cm/s.
In the case of `COc1cc(OC)cc(-c2ccc(Cc3cn(Cc4cc(F)cc(F)c4)c(N)n3)cc2)c1`, the IC50 in [2] (setting [10]) was 33 µM; in [3] (setting [10]) it was 27 µM; in data set [4] (setting [10]), 35 µM; in data set [5] it was 7.32 µM. Moreover, the Activity result in data set [8] is on record as “Toxic”. Also, in data set [1], the Papp worked out at 3.2 ×10⁻⁶ cm/s.
For `CN(C)CCCN1c2ccccc2Sc2ccccc21` [PROMAZINE], in data set [1], the Papp was determined as 11.5 ×10⁻⁶ cm/s.
Consider `CCn1cc(C(=O)O)c(=O)c2cc(F)c(N3CCNCC3)nc21` [ENOXACIN], for which the Papp in [1] was 0.3 ×10⁻⁶ cm/s.
Turning to `COc1cc(OC)cc(-c2ccc(Cc3cn(Cc4ccc(F)cc4)c(N)n3)cc2)c1`, the Activity entry in data set [9] is “Toxic”. Further, the IC50 came out at 15 µM in [2] (setting [10]), 19 µM in data set [3] (setting [10]), 23 µM in [4] (setting [10]) and 7.4 µM in [5]. In addition, the Papp in data set [1] was found to be 4 ×10⁻⁶ cm/s.
